Reference: ChEMBL document CHEMBL3414486, “Synthesis of heterocycle-modified betulinic acid derivatives as antitumor agents” (Eur J Med Chem, 2015)

Tests used:
[1] = Cytotoxicity against human MCF7/ADR cells assessed as growth inhibition after 96 hrs by SRB assay; type: functional, cell-based; details: NCI/ADR-RES
In short: (§1)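 SRB viability assay. Cells are seeded for 24 h, then exposed for 96 h to a concentration series from 20 mM DMSO stocks, with a DMSO control. Cells are fixed in 50% TCA (2 h, 4 °C), stained with 0.4% SRB for 10 min and washed with 1% acetic acid. Bound dye is dissolved in 10 mM Tris base and read at 515 nm. IC50 is averaged from at least 3 independent experiments. SI is IC50 in HAF divided by IC50 in the cancer line.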

NCI/ADR-RES [2] = experiment: Induction of apoptosis in human MCF7/ADR cells assessed as late apoptotic cells at 1 uM after 24 hrs by annexin V-FITC/propidium iodide staining-based flow cytometric analysis (reference value: 1.48%); type: functional
MCF7 [3] = experiment: Induction of apoptosis in human MCF7 cells assessed as early apoptotic cells at 1 uM after 24 hrs by annexin V-FITC/propidium iodide staining-based flow cytometric analysis (reference value: 0.74%); type: functional
NCI/ADR-RES [4] = experiment: Induction of apoptosis in human MCF7/ADR cells assessed as early apoptotic cells at 1 uM after 24 hrs by annexin V-FITC/propidium iodide staining-based flow cytometric analysis (reference value: 0.67%); type: functional
MCF7 [5] = experiment: Cytotoxicity against human MCF7 cells assessed as growth inhibition after 96 hrs by SRB assay; type: functional, cell-based; details: MCF7, 96 h; in short: as §1
MCF7 [6] = experiment: Induction of apoptosis in human MCF7 cells assessed as late apoptotic cells at 1 uM after 24 hrs by annexin V-FITC/propidium iodide staining-based flow cytometric analysis (reference value: 0.84%); type: functional

Q: Which IC50 [1] does the source give for `CC(=O)O[C@@]12CO[C@@H]1C[C@H](O)[C@@]1(C)C(=O)[C@H](O)C3=C(C)[C@@H](OC(=O)[C@H](O)[C@@H](NC(=O)OC(C)(C)C)c4ccccc4)C[C@@](O)([C@@H](OC(=O)c4ccccc4)[C@H]21)C3(C)C.O.O.O` [DOCETAXEL] here?
A: 5180 nM

Q: And the Activity (NCI/ADR-RES [2])?
A: 1.58%

Q: And the Activity (MCF7 [3])?
A: 5.61%

Q: And the Activity (NCI/ADR-RES [4])?
A: 1.38%

Q: And the IC50 (MCF7 [5])?
A: 5 nM

Q: What about the Activity (MCF7 [6]) of the same compound?
A: 10.63%
